Laboratory results from ChEMBL document CHEMBL2331196, “Solvent Selection for Insoluble Ligands, a Challenge for Biological Assay Development: A TNF-α/SPD304 Study” (ACS Med Chem Lett, 2013).
In brackets after ≈: the same amount, converted by molar mass.

Experiments:
Format in all cases: physicochemical
[1] = Solubility of the compound in citrate-phosphate buffer at pH 6.5
How it was run: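 The compound was diluted from a 10 mM aqueous stock (pH about 1) into 10 mM citrate-phosphate buffer, pH 6.5, with no organic cosolvent. After centrifugation, soluble material was quantified by UV absorbance at 252 nm. The resuspended precipitate was also measured. Values are the mean of four independent measurements.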

[2] = Solubility of the compound in 5 % glycerol by UV/visible spectroscopy
How it was run: (§1)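 The compound was diluted from a 10 mM aqueous stock of its HCl salt into 10 mM citrate-phosphate buffer, pH 6.5, containing the organic solvent at the stated % (v/v). Samples were centrifuged, and soluble material was read by UV absorbance at 252 nm. The pellet was resuspended in pure solvent and read as a check. Values are the mean of four independent measurements.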

[3] = Solubility of the compound in 2.5 % glycerol by UV/visible spectroscopy; how it was run: as §1
[4] = Solubility of the compound in 10 % glycerol by UV/visible spectroscopy; how it was run: as §1
[5] = Solubility of the compound in 5 % DMF by UV/visible spectroscopy; how it was run: as §1
[6] = Solubility of the compound in 10 % DMF by UV/visible spectroscopy; how it was run: as §1
[7] = Solubility of the compound in 10 % MeOH by UV/visible spectroscopy; how it was run: as §1
[8] = Solubility of the compound in 2.5 % MeOH by UV/visible spectroscopy; how it was run: as §1
[9] = Solubility of the compound in 2.5 % DMSO by UV/visible spectroscopy; how it was run: as §1
[10] = Solubility of the compound in 5 % MeOH by UV/visible spectroscopy; how it was run: as §1
[11] = Solubility of the compound in 10 % PEG3350 by UV/visible spectroscopy; how it was run: as §1
[12] = Solubility of the compound in 2.5 % PEG5000 by UV/visible spectroscopy; how it was run: as §1
[13] = Solubility of the compound in 10 % DMSO by UV/visible spectroscopy; how it was run: as §1
[14] = Solubility of the compound in 5 % DMSO by UV/visible spectroscopy; how it was run: as §1
[15] = Solubility of the compound in 2.5 % DMF by UV/visible spectroscopy; how it was run: as §1
[16] = Solubility of the compound in 10 % PEG5000 by UV/visible spectroscopy; how it was run: as §1
[17] = Solubility of the compound in 5 % PEG3350 by UV/visible spectroscopy; how it was run: as §1
[18] = Solubility of the compound in 5 % PEG5000 by UV/visible spectroscopy; how it was run: as §1

- solubility [1]: 10 µM (≈ 5.48 µg/mL)
- solubility [2]: 19 µM (≈ 10.4 µg/mL)
- solubility [3]: 15 µM (≈ 8.21 µg/mL)
- solubility [4]: 28 µM (≈ 15.3 µg/mL)
- solubility [5]: 58 µM (≈ 31.8 µg/mL)
- solubility [6]: 82 µM (≈ 44.9 µg/mL)
- solubility [7]: 83 µM (≈ 45.5 µg/mL)
- solubility [8]: 37 µM (≈ 20.3 µg/mL)
- solubility [9]: 33 µM (≈ 18.1 µg/mL)
- solubility [10]: 58 µM (≈ 31.8 µg/mL)
- solubility [11]: 96 µM (≈ 52.6 µg/mL)
- solubility [12]: 90 µM (≈ 49.3 µg/mL)
- solubility [13]: 79 µM (≈ 43.3 µg/mL)
- solubility [14]: 52 µM (≈ 28.5 µg/mL)
- solubility [15]: 35 µM (≈ 19.2 µg/mL)
- solubility [16]: > 100 µM
- solubility [17]: 84 µM (≈ 46 µg/mL)
- solubility [18]: 97 µM (≈ 53.1 µg/mL)
Structure (SMILES): Cc1cc2occ(CN(C)CCN(C)Cc3cn(-c4cccc(C(F)(F)F)c4)c4ccccc34)c(=O)c2cc1C
